Data as given in ChEMBL document CHEMBL4038330, “Discovery of Potent Orally Active Protease-Activated Receptor 1 (PAR1) Antagonists Based on Andrographolide” (J Med Chem, 2017).

Assays:
[1] = Apparent volume of distribution in Wistar rat at 1 mg/kg, iv administered as bolus dose measured up to 24 hrs post dose by HPLC-MS/MS analysis; format: ADME, organism-based; conditions: in vivo, read-out: Vd(app)
In short: (§1)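 Male Wistar rats, n = 6 per group, given 1 mg/kg intravenously or 5 mg/kg intragastrically. Blood concentrations followed over 24 h. Non-compartmental analysis; values as median ± SD. Bioavailability from oral versus intravenous exposure.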

Rattus norvegicus [2] = assay: AUMC (0 to infinity) in Wistar rat at 5 mg/kg, po measured up to 24 hrs post dose by HPLC-MS/MS analysis; format: ADME, organism-based; conditions: in vivo; in short: as §1
[3] = Apparent clearance in Wistar rat at 1 mg/kg, iv administered as bolus dose measured up to 24 hrs post dose by HPLC-MS/MS analysis; format: ADME, organism-based; conditions: in vivo, read-out: CL(app) (converted); in short: as §1
[4] = Cmax in Wistar rat at 1 mg/kg, iv administered as bolus dose measured up to 24 hrs post dose by HPLC-MS/MS analysis; format: ADME, organism-based; parameters: dose 1 mg/kg, route intravenous; conditions: in vivo; in short: as §1
[5] = MRT (0 to infinity) in Wistar rat at 1 mg/kg, iv administered as bolus dose measured up to 24 hrs post dose by HPLC-MS/MS analysis; format: ADME, organism-based; conditions: in vivo; in short: as §1
Rattus norvegicus [6] = assay: AUMC (0 to infinity) in Wistar rat at 1 mg/kg, iv administered as bolus dose measured up to 24 hrs post dose by HPLC-MS/MS analysis; format: ADME, organism-based; conditions: in vivo; in short: as §1
[7] = Tmax in Wistar rat at 5 mg/kg, po measured up to 24 hrs post dose by HPLC-MS/MS analysis; format: ADME, organism-based; conditions: in vivo; in short: as §1
Platelet = assay: Effect on ADP-stimulated platelet aggregation in human platelet-rich plasma up to 10 uM preincubated for 20 mins followed by ADP stimulation measured after 5 mins by aggregometric analysis; format: ADME, cell-based
In short: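 Human platelet-rich plasma stimulated with TRAP 15 µM, ADP 10 µM or collagen 5 µg/mL. ADP and collagen tests went up to 10 µM compound. Three separate experiments per agonist. Mean IC50 taken from IC50s of the independent experiments; values given as median ± SD.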

Plasma [8] = assay: Drug metabolism in Wistar rat plasma assessed as [M2+O-2H] metabolite formation at 5 mg/kg, po administered as single dose measured at 3 hrs post dose by LC-HRMS analysis; format: ADME, organism-based; conditions: in vivo
In short: (§2)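 Rats dosed orally at 10 mg/kg or 5 mg/kg. Plasma taken at 3.0 h after dosing. Parent and metabolites detected by extracted ion chromatograms.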

[9] = MRT (0 to infinity) in Wistar rat at 5 mg/kg, po measured up to 24 hrs post dose by HPLC-MS/MS analysis; format: ADME, organism-based; conditions: in vivo; in short: as §1
[10] = Apparent terminal half life in Wistar rat at 5 mg/kg, po measured up to 24 hrs post dose by HPLC-MS/MS analysis; format: ADME, organism-based; conditions: in vivo, read-out: betat1/2(app) (converted); in short: as §1
Rattus norvegicus [11] = assay: Toxicity in Wistar rat assessed as body weight at 1 mg/kg, iv administered as bolus dose measured up to 24 hrs post dose; format: organism-based; conditions: in vivo; in short: as §1
Rattus norvegicus [12] = assay: VRT (0 to infinity) in Wistar rat at 1 mg/kg, iv administered as bolus dose measured up to 24 hrs post dose by HPLC-MS/MS analysis; format: ADME, organism-based; conditions: in vivo
Plasma [13] = assay: Drug metabolism in Wistar rat plasma assessed as [M2-2H] metabolite formation at 5 mg/kg, po administered as single dose measured at 3 hrs post dose by LC-HRMS analysis; format: ADME, organism-based; conditions: in vivo; in short: as §2
Cavia porcellus [14] = assay: In vivo antagonist activity at PAR1 in guinea pig assessed as inhibition of thrombin-stimulated platelet aggregation at 10 mg/kg, po pretreated for 2 hrs followed by thrombin stimulation measured after 5 mins; format: functional
Rattus norvegicus [15] = assay: Toxicity in Wistar rat assessed as behavioral abnormalities at 1 mg/kg, iv measured up to 24 hrs post dose; format: organism-based; conditions: in vivo
In short: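 Male Wistar rats given 1 mg/kg iv or 5 mg/kg intragastrically. Behaviour observed for abnormalities over the 24 h sampling period.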

[16] = Apparent clearance in Wistar rat at 5 mg/kg, po measured up to 24 hrs post dose by HPLC-MS/MS analysis; format: ADME, organism-based; conditions: in vivo, read-out: CL(app) (converted); in short: as §1
[17] = AUC (0 to infinity) in Wistar rat at 1 mg/kg, iv administered as bolus dose measured up to 24 hrs post dose by HPLC-MS/MS analysis; format: ADME, organism-based; parameters: dose 1 mg/kg, time infinity, route intravenous; conditions: in vivo
In short: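 Male Wistar rats, n = 6 per group, dosed intragastrically at 5 mg/kg or intravenously at 1 mg/kg. Blood concentrations followed over 24 h. Parameters from non-compartmental analysis, reported as median ± SD.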

[18] = Tmax in Wistar rat at 1 mg/kg, iv administered as bolus dose measured up to 24 hrs post dose by HPLC-MS/MS analysis; format: ADME, organism-based; conditions: in vivo; in short: as §1
Plasma [19] = assay: Stability in Wistar rat assessed as parent compound level in plasma at 5 mg/kg, po administered as single dose measured at 3 hrs post dose by LC-HRMS analysis; format: ADME, organism-based; conditions: in vivo; in short: as §2
Plasma [20] = assay: Drug metabolism in Wistar rat plasma assessed as [M2+O] metabolite formation at 5 mg/kg, po administered as single dose measured at 3 hrs post dose by LC-HRMS analysis; format: ADME, organism-based; conditions: in vivo; in short: as §2
[21] = test system: ADP-stimulated platelet aggregation; assay: Toxicity in guinea pig assessed as inhibition of ADP-stimulated platelet aggregation at 10 mg/kg, po pretreated for 2 hrs followed by ADP stimulation measured after 5 mins; format: organism-based, Cavia porcellus; conditions: in vivo
Cavia porcellus [22] = assay: In vivo antagonist activity at PAR1 in guinea pig assessed as inhibition of TRAP-stimulated platelet aggregation at 30 mg/kg, po pretreated for 2 hrs followed by TRAP stimulation measured after 5 mins; format: functional
[23] = Oral bioavailability in Wistar rat at 5 mg/kg measured up to 24 hrs post dose by HPLC-MS/MS analysis; format: ADME, organism-based; conditions: in vivo; in short: as §1
[24] = Apparent terminal half life in Wistar rat at 1 mg/kg, iv administered as bolus dose measured up to 24 hrs post dose by HPLC-MS/MS analysis; format: ADME, organism-based; conditions: in vivo, read-out: betat1/2(app) (converted); in short: as §1
Rattus norvegicus [25] = assay: Toxicity in Wistar rat assessed as body weight at 5 mg/kg, po measured up to 24 hrs post dose; format: organism-based; conditions: in vivo
[26] = test system: ADP-stimulated platelet aggregation; assay: Toxicity in guinea pig assessed as inhibition of ADP-stimulated platelet aggregation at 30 mg/kg, po pretreated for 2 hrs followed by ADP stimulation measured after 5 mins; format: organism-based, Cavia porcellus; conditions: in vivo
[27] = Cmax in Wistar rat at 5 mg/kg, po measured up to 24 hrs post dose by HPLC-MS/MS analysis; format: ADME, organism-based; parameters: dose 5 mg/kg, route oral; conditions: in vivo; in short: as §1
Rattus norvegicus [28] = assay: Apparent volume of distribution in Wistar rat at 5 mg/kg, po measured up to 24 hrs post dose by HPLC-MS/MS analysis; format: ADME, organism-based; conditions: in vivo; in short: as §1

CC1CC[C@@H]2C(C)(C)[C@H](O)CC[C@@]2(C)[C@@H]1/C=C/c1ccc(-c2cccc(F)c2)cn1 (single isomer, unassigned)
Vd [1]: 5.7 L/kg
AUMC (Rattus norvegicus [2]): 8382 ng·h/mL
clearance [3]: 31.7 mL/min/kg
Cmax [4]: 1730 ng/mL
MRT inf [5]: 2 h
AUMC (Rattus norvegicus [6]): 1135 ng·h/mL
Tmax [7]: 2.5 h
Activity (Platelet): Non-Toxic
Drug metabolism (Plasma [8]): Metabolite_Detected
MRT inf [9]: 5.6 h
half-life [10]: 3.1 h
Activity (Rattus norvegicus [11]): 226 g
VRT (Rattus norvegicus [12]): 7.6 ha2
Drug metabolism (Plasma [13]): Metabolite_Detected
inhibition in vivo at 10 mg/kg (Cavia porcellus [14]): 66.9%
Activity (Rattus norvegicus [15]): Non-Toxic
CL/F [16]: 75 mL/min/kg
AUC(0-inf) [17]: 552 ng·h/mL
Tmax [18]: 1.2 min
Stability (Plasma [19]): Stable
Drug metabolism (Plasma [20]): Metabolite_Detected
inhibition at 5 min [21]: 6.7%
inhibition in vivo at 30 mg/kg (Cavia porcellus [22]): 98.7%
bioavailability [23]: 52.5%
half-life [24]: 2 h
Activity (Rattus norvegicus [25]): 224 g
inhibition at 5 min [26]: 4.5%
Cmax [27]: 229 ng/mL
Vd(app) (Rattus norvegicus [28]): 20 L/kg
